Experimental data reported in ChEMBL document CHEMBL3046311, “Synthesis and antifungal activities of alkyl N-(1,2,3-thiadiazole-4-carbonyl) carbamates and S-alkyl N-(1,2,3-thiadiazole-4-carbonyl) carbamothioates” (2005).

Key:
Assay type in all cases: functional
Conditions in all cases: read-out: GI
Fusarium graminearum [1] = assay: Fungistatic activity against Fusarium graminearum assessed as inhibition of mycelial growth measured at 5 ug/mL at 28 degC after 72 hr relative to control
How it was run: (§1)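 Poisoned-food plate assay with Gibberella zeae. Compound in acetone (500 or 50 µg/mL stocks) is mixed 1:9 with molten potato dextrose agar at 50 °C and poured. Once set, plates are inoculated with a 4 mm mycelium disk, inverted, and held 72 h at 28 °C. Water is the negative control, run in triplicate. Colony radius is measured, and inhibition = (C−T)/C × 100%.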

Alternaria kikuchiana [2] = assay: Fungistatic activity against Alternaria kikuchiana assessed as inhibition of mycelial growth measured at 5 ug/mL at 28 degC after 72 hr relative to control
How it was run: (§2)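 Compounds in acetone at stock levels of 500 and 50 µg/mL; 1 mL of stock mixed into 9 mL thawed potato dextrose agar at 50 °C and poured. Solidified plates were inoculated with a 4 mm mycelial disk, inverted, and held at 28 °C for 72 h. Water served as negative control, in triplicate. Inhibition was calculated as (C−T)/C × 100% from colony radii.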

Fusarium graminearum [3] = assay: Fungistatic activity against Fusarium graminearum assessed as inhibition of mycelial growth measured at 50 ug/mL at 28 degC after 72 hr relative to control; how it was run: as §1
Alternaria kikuchiana [4] = assay: Fungistatic activity against Alternaria kikuchiana assessed as inhibition of mycelial growth measured at 50 ug/mL at 28 degC after 72 hr relative to control; how it was run: as §2

Compound	inhibition of growth at 5 µg/mL (Fusarium graminearum [1]) [%]	inhibition of growth at 5 µg/mL (Alternaria kikuchiana [2]) [%]	inhibition of growth at 50 µg/mL (Fusarium graminearum [3]) [%]	inhibition of growth at 50 µg/mL (Alternaria kikuchiana [4]) [%]
CCCCCCCSC(=O)NC(=O)c1csnn1	12	4	35	32
CCCCSC(=O)NC(=O)c1csnn1	0	32	10	36
CCCCCCOC(=O)NC(=O)c1csnn1	23	54	92	90.7
CCCCCCCCOC(=O)NC(=O)c1csnn1	63	20	81	50
O=C(NC(=O)c1csnn1)OCCCCCCCCCCCCBr	6	13	21	36
CCCCOC(=O)NC(=O)c1csnn1	6	23	11	50
O=C(NC(=O)c1csnn1)OC1CCCCC1	0	32	17	59
CCCCCCCCCCCCCCOC(=O)NC(=O)c1csnn1	0	15	100	50
CCCCCCCCCOC(=O)NC(=O)c1csnn1	23	27	60	50
CCCCCCCCCCOC(=O)NC(=O)c1csnn1	42	54	75	54
CCCSC(=O)NC(=O)c1csnn1	27	9	54	36
CCCCCCCCSC(=O)NC(=O)c1csnn1	10	0	31	18
CCCCCCSC(=O)NC(=O)c1csnn1	25	4	75	27
CCCCCOC(=O)NC(=O)c1csnn1	4	36	42	45
CCCCCCCCCCCOC(=O)NC(=O)c1csnn1	59	10	78	40
CCCCCCCOC(=O)NC(=O)c1csnn1	78	20	92	50
O=C(NC(=O)c1csnn1)OCCCCCCCCCCBr	25	0	42	41
CCCCCCCCCCCCCCCCOC(=O)NC(=O)c1csnn1	0	14	67	27
CC(C)CCOC(=O)NC(=O)c1csnn1	15	25	100	50
